Test results reported in ChEMBL document CHEMBL1268856, “The tomato saponin, esculeoside A” (J Nat Prod, 2010).
Active and inactive are the calls of the source. The rule behind the calls is not given here.

Key:
[1] = biological target: T1, Sterol O-acyltransferase 2 (Homo sapiens) (UniProt O75908); test: Inhibition of human ACAT2 expressed in CHO cells assessed as inhibition of [3H]oleate-induced cholesterol ester accumulation; type: cell-based
T1 sequence (whole entry): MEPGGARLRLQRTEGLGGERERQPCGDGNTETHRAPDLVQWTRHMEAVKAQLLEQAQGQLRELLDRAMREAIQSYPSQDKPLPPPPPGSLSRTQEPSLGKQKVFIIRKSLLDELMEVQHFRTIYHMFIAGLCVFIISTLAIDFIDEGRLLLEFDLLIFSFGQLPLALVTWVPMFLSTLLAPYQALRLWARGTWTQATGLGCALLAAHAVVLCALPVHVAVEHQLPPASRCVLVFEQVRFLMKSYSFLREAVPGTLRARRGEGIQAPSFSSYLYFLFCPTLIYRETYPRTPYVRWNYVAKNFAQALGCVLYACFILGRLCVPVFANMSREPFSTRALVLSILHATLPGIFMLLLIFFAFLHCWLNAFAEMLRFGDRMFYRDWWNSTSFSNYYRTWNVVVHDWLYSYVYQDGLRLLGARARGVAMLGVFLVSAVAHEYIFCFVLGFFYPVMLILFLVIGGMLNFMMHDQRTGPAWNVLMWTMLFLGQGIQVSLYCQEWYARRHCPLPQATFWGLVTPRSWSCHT
Method in brief: (§1)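 CHO cells overexpressing human ACAT-1 or ACAT-2 were incubated 24 h in medium with 10% fetal calf serum, 0.1 mM [3H]oleate-BSA and the indicated compound concentrations. [3H]cholesteryl ester was separated by TLC and radioactivity measured. Repeated three times.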

MDM [2] = test: Antihyperlipidemic activity in human MDM cell assessed as inhibition of acetule-LDL-induced cholesterol ester accumulation after 5 hrs; type: functional, cell-based
MDM [3] = test: Antihyperlipidemic activity in human MDM cell assessed as inhibition of acetule-LDL-induced cholesterol ester accumulation after 24 hrs; type: functional, cell-based
Method in brief: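 Human monocyte-derived macrophages were incubated 24 h with 50 µg/mL acetyl-LDL plus 0.1 mM [3H]oleate conjugated to BSA, with or without compound. [3H]cholesteryl ester was separated by TLC and counted by radioscanner. Three independent experiments; means ± SD.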

[4] = biological target: T2, Sterol O-acyltransferase 1 (Homo sapiens) (UniProt P35610); test: Inhibition of human ACAT1 expressed in CHO cells assessed as inhibition of [3H]oleate-induced cholesterol ester accumulation; type: cell-based; method in brief: as §1
T2 sequence (whole entry): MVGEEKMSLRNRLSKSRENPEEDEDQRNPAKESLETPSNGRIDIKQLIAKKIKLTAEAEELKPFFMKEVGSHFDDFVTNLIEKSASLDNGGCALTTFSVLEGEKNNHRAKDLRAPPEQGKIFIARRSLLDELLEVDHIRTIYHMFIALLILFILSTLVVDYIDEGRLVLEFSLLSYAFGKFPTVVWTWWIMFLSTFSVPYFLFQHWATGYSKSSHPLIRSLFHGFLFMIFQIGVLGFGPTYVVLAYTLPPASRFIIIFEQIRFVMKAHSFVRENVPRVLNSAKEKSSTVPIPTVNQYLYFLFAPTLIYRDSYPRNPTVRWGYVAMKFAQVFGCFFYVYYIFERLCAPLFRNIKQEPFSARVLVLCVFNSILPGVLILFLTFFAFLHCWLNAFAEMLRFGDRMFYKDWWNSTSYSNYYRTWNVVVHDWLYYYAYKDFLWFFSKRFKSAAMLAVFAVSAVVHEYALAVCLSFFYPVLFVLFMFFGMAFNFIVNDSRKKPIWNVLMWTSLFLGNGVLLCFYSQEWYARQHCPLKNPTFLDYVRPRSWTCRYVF

Mus musculus [5] = test: Antihyperlipidemic in apoE deficient mouse assessed as reduction in triglyceride level at 100 mg/kg qd after 90 hrs; type: functional; design: scale not given: the % may be the effect or the level left; details: in the assay text read “after 90 days” for “after 90 hrs”
Method in brief: (§2)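 ApoE-deficient mice were fed diets with or without compound (100 mg/kg/day) for 90 days, n = 10 per group. Plasma total cholesterol, LDL cholesterol and triglyceride were then measured. Data are means ± SD.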

Mus musculus [6] = test: Antihyperlipidemic in apoE deficient mouse assessed as reduction in total cholesterol level at 100 mg/kg qd after 90 hrs; type: functional; design: scale not given: the % may be the effect or the level left; details: in the assay text read “after 90 days” for “after 90 hrs”; method in brief: as §2
Mus musculus [7] = test: Antihyperlipidemic in apoE deficient mouse assessed as reduction in LDL cholesterol level at 100 mg/kg qd after 90 hrs; type: functional; design: scale not given: the % may be the effect or the level left; details: in the assay text read “after 90 days” for “after 90 hrs”; method in brief: as §2
[8] = Cytotoxicity against human MDM cells at 100 uM; type: cell-based
Mus musculus [9] = test: Antiatherogenesis in apoE deficient mouse assessed as reduction in aortic lesions at 100 mg/kg qd; type: functional, Aorta; design: scale not given: the % may be the effect or the level left
Method in brief: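 ApoE-deficient mice given diet with or without compound at 100 mg/kg/day for 90 days, n = 10 per group. Aortic sinus cross sections stained with oil red O and viewed at ×200. Cross-sectional lesion area was quantified and compared with untreated controls.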

| SMILES | Activity [1] | Activity (MDM [2]) | Activity (MDM [3]) | Activity [4] | Activity (Mus musculus [5]) [%] | Activity (Mus musculus [6]) [%] | Activity (Mus musculus [7]) [%] | Activity [8] | Activity (Mus musculus [9]) [%] |
| --- | --- | --- | --- | --- | --- | --- | --- | --- | --- |
| C[C@@H]1[C@H]2[C@H](C[C@H]3[C@@H]4CC[C@H]5C[C@@H](O)CC[C@]5(C)[C@H]4CC[C@]23C)O[C@@]12NC[C@@H](CO)C[C@@H]2O | Dose-dependent effect | Dose-dependent effect | Active | Dose-dependent effect |  |  |  |  |  |
| CC(=O)O[C@H]1C[C@H](CO[C@@H]2O[C@H](CO)[C@@H](O)[C@H](O)[C@H]2O)CN[C@@]12O[C@H]1C[C@H]3[C@@H]4CC[C@H]5C[C@@H](O[C@@H]6O[C@H](CO)[C@H](O[C@@H]7O[C@H](CO)[C@@H](O)[C@H](O[C@@H]8OC[C@@H](O)[C@H](O)[C@H]8O)[C@H]7O[C@H]7O[C@H](CO)[C@@H](O)[C@H](O)[C@H]7O)[C@H](O)[C@H]6O)CC[C@]5(C)[C@H]4CC[C@]3(C)[C@H]1[C@H]2C [ESCULEOSIDE A] |  |  | Active |  | 45 | 25 | 25 | Non-toxic | 52 |
